Results as given in article PMC9157583 (Alzheimer's & Dementia : Translational Research & Clinical …, 2022).
Several values for one entry are separate records, joined by “and”; a condition that tells them apart may be missing. Identical values can stand only once. Like-named read-outs stand apart in the source and are kept apart here.

Columns and labels:
[1] = Pharmacokinetics: bosutinib concentration in plasma of DLB participants; assay type: in vivo, human; conditions: for Tmax / AUC / Cmax: human; for AUC: AUC0‐4, plasma
[2] = open label study, 12 months; cited from earlier work
[3] = system: individuals with dementia with Lewy bodies; test: Exploratory clinical assessments; assay type: in vivo, human; conditions: change 12 week‐ baseline, bosutinib 100 mg vs. placebo; interval in brackets
Src = Src (Homo sapiens, UniProt P12931); test: Phospho‐Src; assay type: in vivo; conditions: bosutinib 100 mg compared to placebo, 12 weeks
Method in brief: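 Phospho-Src was assayed with a PathScan sandwich ELISA. CSF or plasma was added to wells coated with rabbit polyclonal antibody that captures Src phosphorylated at Tyr416. Samples came from DLB participants at baseline and after 12 weeks of oral test compound 100 mg daily or placebo. Within-group changes used a one-tailed paired Wilcoxon test; between-group changes used a one-tailed Welch-corrected unpaired t-test.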

[4] = cited from earlier work
[5] = for AUC / Cmax / Tmax: human, in vivo, po; for AUC: AUC0‐4, CSF
alpha‐synuclein oligomer = test: Oligomeric alpha‐synuclein ELISA in CSF and plasma; assay type: in vivo, human; conditions: CSF or plasma, bosutinib vs placebo
Method in brief: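 Oligomeric alpha-synuclein in CSF and plasma was quantified with a commercial quantitative ELISA kit per the manufacturer's protocol. Samples were drawn at baseline and week 12 from DLB participants on oral test compound 100 mg daily or matching placebo, 1–4 h after dosing and ~2 h after the last levodopa dose.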

[6] = system: individuals with dementia with Lewy bodies; assay type: in vivo, human; conditions: bosutinib 100 mg once daily, 12 weeks
[7] = system: dopamine metabolites DOPAC and HVA; test: Quantification of dopamine metabolites DOPAC and HVA; assay type: in vivo, human; conditions: bosutinib 100 mg compared to placebo, 12 weeks
Method in brief: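 CSF DOPAC and HVA were derivatized with benzoyl chloride and quantified by UHPLC-MS/MS. CSF was obtained by lumbar puncture at baseline and week 12, 1–4 h after oral test compound 100 mg daily or placebo and ~2 h after the last levodopa dose. Values were given as mean ± SD, with one-sided tests at 5% type I error and 90% CI.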

[8] = system: Aβ40, Aβ42, total tau, p‐tau 181; test: Aβ40, Aβ42, total tau, and p‐tau 181 ELISA in CSF and plasma; assay type: in vivo, human; conditions: CSF or plasma, bosutinib vs placebo
Method in brief: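 Plasma (10 mL blood) and lumbar-puncture CSF (~15 mL) were taken at baseline and at week 12 from DLB participants randomized 1:1 to oral test compound 100 mg daily or placebo. Sampling was 1–4 h post-dose, ~2 h after the last levodopa dose. Aβ40, Aβ42, total tau and p-tau181 were measured by Milliplex ELISA, with CSF and plasma run in parallel using the same reagents.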

Abl/SRC = conditions: cited from earlier work
alpha‐synuclein = test: Total alpha‐synuclein ELISA in CSF and plasma; assay type: in vivo, human; conditions: bosutinib 100 mg compared to placebo, 12 weeks
Method in brief: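 Total alpha-synuclein in CSF and plasma was measured by solid-phase sandwich ELISA per the kit protocol, and the CSF/plasma ratio was calculated from the two levels. Samples were taken at baseline and week 12 from DLB participants given oral test compound 100 mg daily or placebo. Changes were compared within groups by one-tailed paired Wilcoxon test and between groups by one-tailed Welch t-test.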

[9] = 100 mg, 12 weeks vs single dose
[10] = plasma, single oral dose 500 mg, normal individuals, n = 6
[11] = CSF, 100 mg, 12 weeks vs single dose
[12] = 100 mg, CSF, multiple oral doses 100 mg once daily, 12 weeks
[13] = 100 mg, CSF, single oral dose 100 mg
[14] = 200 mg, CSF, single oral dose 200 mg

Src, sequence (P12931 whole entry): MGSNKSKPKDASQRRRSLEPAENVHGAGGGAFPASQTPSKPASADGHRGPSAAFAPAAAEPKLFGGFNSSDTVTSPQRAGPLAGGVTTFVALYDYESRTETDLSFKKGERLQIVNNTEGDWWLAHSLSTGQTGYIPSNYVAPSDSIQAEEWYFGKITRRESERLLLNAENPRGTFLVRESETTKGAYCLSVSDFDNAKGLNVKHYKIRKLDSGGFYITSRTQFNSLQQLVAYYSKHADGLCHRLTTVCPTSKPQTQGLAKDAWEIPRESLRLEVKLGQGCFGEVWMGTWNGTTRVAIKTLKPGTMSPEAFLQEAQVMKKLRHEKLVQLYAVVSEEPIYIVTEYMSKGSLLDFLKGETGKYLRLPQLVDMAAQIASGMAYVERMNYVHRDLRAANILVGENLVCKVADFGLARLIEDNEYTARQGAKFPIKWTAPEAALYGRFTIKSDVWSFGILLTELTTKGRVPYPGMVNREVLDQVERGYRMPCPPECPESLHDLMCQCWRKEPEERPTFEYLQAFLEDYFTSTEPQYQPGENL

## COc1cc(Nc2c(C#N)cnc3cc(OCCCN4CCN(C)CC4)c(OC)cc23)c(Cl)cc1Cl [Bosutinib, Bosutinib monohydrate]
[1]; [9]
  Increase of plasma exposure (AUC0‐4), multiple doses compared to a single dose: ~3 fold
  Increase of plasma level (Cmax), multiple doses compared to a single dose: more than 2 fold
[1]; oral, Tmax in the current study, between 0 and 4 hours, current study
  Tmax: 3 to 4 h
[1]; po, 100 mg, multiple oral doses 100 mg once daily, 12 weeks
  AUC: 73.1 ng·h/mL and 0.138 µM·h
[1]; po, 100 mg, single oral dose 100 mg
  AUC: 25 ng·h/mL and 0.0479 µM·h
[1]; po, 100 mg, multiple oral doses 100 mg once daily, 12 weeks, n = 13
  Cmax: 29.9 ng/mL and 56.4 nM
[1]; po, 100 mg, single oral dose 100 mg, n = 9
  Cmax: 13.5 ng/mL and 25.5 nM
[1]; po, 100 mg, Tmax, multiple oral doses 100 mg once daily, 12 weeks
  Tmax: 4 h
[1]; po, 100 mg, Tmax, single oral dose 100 mg, sampling 0 to 4 hours
  Tmax: 3 h
[1]; po, 200 mg, single oral dose 200 mg
  AUC: 36.9 ng·h/mL and 0.0696 µM·h
[1]; po, 200 mg, single oral dose 200 mg, n = 9
  Cmax: 19.6 ng/mL and 37 nM
[2]
  Repeatable Battery for the Assessment of Neuropsychological Status (RBANS): less decline
[3]
  Alzheimer's Disease Assessment Scale–Cognitive subscale (ADAS‐Cog): −0.66 (−4.67, 3.33)
  Clinician Assessment of Fluctuation (CAF): 1 (−2,3)
  Irritability and Apathy Scale (IAS)‐_Participant_APATHY: 0 (−3, 4)
  Irritability and Apathy Scale (IAS)‐_Participant_IRRITABILITY: 0 (−2, 3)
  Irritability and Apathy Scale (IAS)‐_Partner_APATHY: −1 (−4, 2)
  Irritability and Apathy Scale (IAS)‐_Partner_IRRITABILITY: 1 (−1, 4)
  Montreal Cognitive Assessment (MoCA): 0 (−1, 2)
  Neuropsychiatric Inventory (NPI) frequency x severity: 0 (−8, 9)
  Neuropsychiatric Inventory (NPI)_Caregiver Distress: 2 (−1, 6)
  Problem Behaviours Assessment (PBA): 1 (−14, 10)
  Timed Up and Go: 0 (−3, 2)
  Unified Parkinson's Disease Rating Scale (Activities of Daily Living)‐Part II: −1 (−3, 2)
  Unified Parkinson's Disease Rating Scale (Motor)‐Part III: 0 (−4, 4)
  Unified Parkinson's Disease Rating Scale (SUM Part II+III): −1 (−6, 5)
  Unified Parkinson's Disease Rating Scale (UPDRS‐Cognition)‐Part I: 0 (−2, 1)
  Unified Parkinson's Disease Rating Scale (total Part I+III): −2 (−7, 6)
Src; CSF, Figure 2D
  CSF p‐Src: could not demonstrate differences
Src; plasma, Figure 2C
  Plasma active Src phosphorylated at Tyr416: significantly reduced
[4]; between 0 and 24 hours
  Tmax in previous studies: around 6 hours
[4]; [10]
  AUC0‐24: 2190 ± 661 ng/h/mL
  Tmax: 3.50 (2.00–6.00) hrs
[5]; [11]
  Increase of CSF exposure (AUC0‐4), multiple doses compared to a single dose: 10 fold
  Increase of CSF level (Cmax), multiple doses compared to a single dose: 9 fold
[5]; 100 mg, multiple oral doses 100 mg once daily, 12 weeks
  AUC: 1.15 ng·h/mL and 0.00216 µM·h
[5]; 100 mg, single oral dose 100 mg
  AUC: 0.14 ng·h/mL and 0.00026 µM·h
[5]; [12]
  Cmax: 0.94 ± 0.32 nM
  Tmax: 3 h
[5]; 100 mg, CSF, multiple oral doses 100 mg once daily, 12 weeks, n = 13
  Cmax: 0.5 ± 0.17 ng/mL
[5]; [13]
  Cmax: 0.11 ± 0.08 nM
  Tmax: 2 h
[5]; 100 mg, CSF, single oral dose 100 mg, n = 9
  Cmax: 0.06 ± 0.04 ng/mL
[5]; 200 mg, single oral dose 200 mg
  AUC: 0.24 ng·h/mL and 0.00044 µM·h
[5]; [14]
  Cmax: 0.25 ± 0.09 nM
  Tmax: 4 h
[5]; 200 mg, CSF, single oral dose 200 mg, n = 9
  Cmax: 0.13 ± 0.06 ng/mL
alpha‐synuclein oligomer
  Oligomeric alpha‐synuclein: no differences
[6]
  Prolongation of QTc intervals: no prolongation of QTc intervals
  Serious adverse events (SAEs): no serious adverse events
[6]; DLB, N = 13, number (%)
  Total dropped out: 0 (0%)
[6]; N = 13
  Adverse event: Dizziness, number of events (%): 1 (7.7%)
  Adverse event: Falls, number of events (%): 3 (23.1%)
  Adverse event: Flu, number of events (%): 0 (0%)
  Adverse event: Impaction, number of events (%): 0 (0%)
  Adverse event: Liver transaminases, number of events (%): 1 (7.7%)
  Adverse event: Pain, number of events (%): 3 (23.1%)
  Adverse event: Post‐lumbar puncture headache, number of events (%): 1 (7.7%)
  Adverse event: Upper respiratory infection, number of events (%): 0 (0%)
  Adverse event: Urinary incontinence, number of events (%): 1 (7.7%)
  Adverse event: Urinary tract infection, number of events (%): 1 (7.7%)
[6]; N = 13, 9 in placebo, P = 0.68
  Total number of adverse events (AEs): 11
[7]; CSF, Figure 2E
  CSF DOPAC level: no statistically significant difference
[7]; CSF, Figure 2F
  CSF HVA level: no statistically significant difference
[7]; plasma, Figure 2G
  Plasma DOPAC level: significantly reduced
[7]; plasma, Figure 2H
  Plasma HVA level: significantly reduced
[8]
  Aβ40: no differences
  Aβ42: no differences
  Total tau: no differences
  p‐tau181: no differences
Abl/SRC
  IC50: 1.2 nM
alpha‐synuclein; CSF, Figure 2I
  CSF alpha‐synuclein level: significantly reduced
alpha‐synuclein; Figure 2K
  CSF:plasma of alpha‐synuclein: reduced
